Most compounds without a hit are left out; they make up all but 3.7% or so of the library.
HCV core dimer = blocks dimerization of HCV core protein; TR-FRET GST/Flag-core106 dimerization, 1536-well; inhibition, % at 5 µM; 300,000 tested, 0.33% active;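 active = inhibition above the mean of all tested compounds plus 3 SD, set per screening campaign, cut at about 45% in these data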
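System – GST-tagged and Flag-tagged HCV core protein residues 1-106 · Repeats – one well for each compound · Technique – TR-FRET 671 and 617 nm emission · Doses – one concentration, 5 µM, in 0.5% DMSO · Times – 4 h, 22.5 °C incubation · Also added – Eu donor and XL665 acceptor anti-tag antibodies · Measure – percent inhibition of core106 dimerization signal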
TAAR1 antagonist = antagonists of human TAAR1; CHO RD-HGA16 TAAR1, Fluo-8 calcium fluorescence, antagonist; Q96RJ0; inhibition, % at 3 µM; 360,000 tested, 1.5% active;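 active = inhibition above a per-plate cutoff, the mean inhibition of test compounds on that plate plus 3 SD, cut at about 49% in these data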
Target sequence (Q96RJ0 whole entry, looked up): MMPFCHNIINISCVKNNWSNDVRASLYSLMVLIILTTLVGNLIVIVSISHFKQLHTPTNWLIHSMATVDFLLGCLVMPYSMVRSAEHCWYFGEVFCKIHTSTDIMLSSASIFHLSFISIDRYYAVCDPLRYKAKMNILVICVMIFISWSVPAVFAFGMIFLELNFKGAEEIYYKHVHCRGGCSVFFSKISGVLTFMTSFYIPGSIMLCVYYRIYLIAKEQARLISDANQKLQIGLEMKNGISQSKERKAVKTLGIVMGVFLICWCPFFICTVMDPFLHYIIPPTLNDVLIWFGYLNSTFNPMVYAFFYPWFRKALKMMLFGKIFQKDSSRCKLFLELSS
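Test system: RD-HGA16 CHO cells with stable hTAAR1 and Gα16 / Probe or stimulus: EC80 β-phenethylamine stimulus / Times: seeding 17-24 h prior, 75-min 37 °C, 30-min RT dye loading / Detection: Fluo-8 calcium-sensitive fluorescence / Read-out basis: % inhibition scaled between DMSO and EC80 PEA controls / Repeats: singlicate, one well per test compound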
rCAG RNA binder = molecules binding r(CAG) RNA repeats; r(CAG) RNA repeat, TO-PRO-1 dye displacement fluorescence; inhibition, % at 3 µM; 370,000 tested, 1.3% active; AID 651821;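 active = inhibition above the plate cutoff, the mean of all test compounds on that plate plus 3 SD, cut at about 35% in these data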;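 also: higher means more dye released from RNA so lower well fluorescence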
TAAR1 ag = agonists of human TAAR1; Q96RJ0; CHO RD-HGA16 TAAR1, Fluo-8 calcium fluorescence; vehicle wells 0%, saturating PEA agonist 100%; activation, % at 3 µM; 360,000 tested, 0.99% active;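 active = activation above the mean activation of all test compounds in the run plus 3 SD, cut at about 38% in these data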
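Benchmarks: low control DMSO, high control PEA (EC100); System: CHO RD-HGA16 cells carrying human TAAR1 plus Gα16; Detection: Fluo-8 fluorescence, 5 s baseline then 140 s kinetic read; Schedule: 17-24 h plating, Fluo-8 75 min 37 °C, 30 min RT; Read-out basis: % activation from peak over basal fluorescence ratio, DMSO-to-PEA scaled.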
HCV NS3 hel inh = inhibitors of Hepatitis C virus NS3 helicase | NS3 helicase DNA unwinding, Cy5 molecular beacon fluorescence | inhibition, % at 10.9 µM | 290,000 tested, 0.56% active;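 active = inhibition above the mean of all tested compounds plus 3 SD, set per campaign, cut at about 35% in these data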
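System: Hepatitis C virus NS3 helicase domain fragment enzyme | Reagent: Annealed dual-labelled DNA beacon duplex, ATP-started | Compound dosing: 10.9 µM single point, 0.8% DMSO | Incubation: 1 h reaction at 25 °C, ATP-initiated | Technique: Cy5 fluorescence | Evaluation: Percent inhibition from t60/t0 fluorescence ratio | Benchmarks: Low DMSO, high thioflavine S at 110 µM | Replication: Singlicate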
TAAR1 nonsel count = counter-screen for TAAR1 antagonists: nonselective antagonists; inhibition, % at 3 µM; AID 651780; counterscreen cell line, calcium fluorescence, antagonist mode; 2,400 tested, 77% active; shares compounds with TAAR1 antagonist; in the data active = inhibition above about 22%;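 also: CHO-Ga16 host cells stimulated with ATP at an EC80 level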
TAAR1 antag conf = human TAAR1 antagonism, confirmed. shares compounds with TAAR1 antagonist. TAAR1-expressing cells, fluorescence antagonist read-out. inhibition, % at 3 µM. 2,400 tested, 40% active; in the data active = inhibition above about 49%;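 also: CHO-Ga16 host cells challenged with agonist PEA near its EC80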
Ga16 nonsel ag = counter-screen for TAAR1 antagonists: nonselective Ga16 agonists | Ga16-expressing cells, calcium fluorescence, agonist counterscreen | activation, % at 3 µM | shares compounds with TAAR1 antagonist | AID 651953 | 2,400 tested, 18% active; in the data active = activation above about 12%
TAAR1 ag count = TAAR1 agonism, antagonist counter-screen; shares compounds with TAAR1 antagonist; hTAAR1 cell line, fluorescence activation, agonist mode; activation, % at 3 µM; 2,400 tested, 2% active; in the data active = activation above about 37%;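 also: CHO cells stably expressing TAAR1 with calcium dye readout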
Numbers stand for hits; n = inactive; x = no result shown.

SMILES | HCV core dimer | TAAR1 antagonist | rCAG RNA binder | TAAR1 ag | HCV NS3 hel inh | TAAR1 nonsel count | TAAR1 antag conf | Ga16 nonsel ag | TAAR1 ag count
COc1ccc(C(=O)N2N=C(c3ccc(NS(C)(=O)=O)cc3)CC2c2cccs2)cc1 (configuration not stated) | n | 59 | n | n | n | 30 | n | n | n
Cc1ccc(NC(=O)/C(C#N)=C/c2cn(CC(=O)NCc3ccco3)c3ccccc23)cc1C | n | n | n | n | n | x | x | x | x
COc1cccc(NC(=O)n2ccc3ccc(-c4ccc5cc[nH]c5c4)cc32)c1 | x | x | n | x | x | x | x | x | x
Cc1nc(SCC(=O)NCc2ccco2)c2c(C)c(C)sc2n1 | n | n | n | n | n | x | x | x | x
O=C(CCc1ccccc1)N[C@H]1[C@H](OC(=O)c2ccc3ccccc3n2)CCC[C@@]12C(=O)N(Cc1ccccc1)c1ccccc12 | x | x | n | x | x | x | x | x | x
COc1ccccc1CN(C(=O)CNC(=O)c1ccco1)C(C(=O)NCC1CCCO1)c1ccccc1 (configuration not stated) | n | 68 | n | n | n | 32 | n | n | n
CSc1ccccc1NC(=O)c1cc(-c2cccs2)on1 | n | 55 | n | n | n | n | n | n | n
COc1cccc(C(=O)Nc2cccc(NC(=O)c3ccccc3Cl)c2)c1 | n | 68 | n | n | n | n | n | n | n
CCCc1cc(=O)oc2cc(OCC(=O)NCCc3c[nH]c4ccc(OC)cc34)ccc12 | n | 59.9 | n | n | n | 29.9 | n | n | n
O=C(N/N=C/c1ccccn1)c1[nH]c2ccc([N+](=O)[O-])cc2c1-c1ccccc1 | n | 50 | n | n | n | n | 51 | 12 | n
CC(C)(C)OC(=O)C[C@H]1C/C=C\C[C@@H](CC(=O)N[C@@H](CO)Cc2ccccc2)C(=O)NC[C@@H](c2ccccc2)OC1=O | x | n | n | n | x | x | x | x | x
O=C(Oc1coc(CSc2nnc(NC(=O)C3CC3)s2)cc1=O)c1ccccc1 | n | n | n | n | n | x | x | x | x
CC(C)C[C@H]1CN=C(Nc2ccccc2)N1CCC1CCCC1 | n | n | n | n | n | x | x | x | x
NC(=O)c1nsc(C(=O)N(c2ccccc2)C(C(=O)NCc2ccc(F)cc2)c2ccc(O)cc2)c1N (configuration not stated) | n | 74.5 | n | n | n | 37.6 | 63.8 | 13.8 | n
CCCOc1cccc(C(=O)N(Cc2ccco2)C2CCS(=O)(=O)C2)c1 (configuration not stated) | n | 101.7 | n | n | n | n | n | n | n
Cn1nc(C(C)(C)C)c([N+](=O)[O-])c1C(=O)Nc1cccc2ccccc12 | n | 56 | n | n | n | 22 | n | n | n
NS(=O)(=O)c1ccc(CNC(=O)c2cc(-c3ccccc3)nc3ccccc23)cc1 | n | 65 | n | n | n | 32 | n | n | n
O=C(NCc1ccco1)c1cccc(-c2nnc(-c3ccccc3)o2)c1 | n | 62 | n | n | n | 22 | n | n | n
CCc1ccc([C@@H]2CC=C(C(=O)O)[C@H](c3ccc(Br)cc3)N2S(=O)(=O)c2ccc(C)cc2)cc1 | x | n | n | n | x | x | x | x | x
O=C1C(=Cc2cccs2)C(=O)c2ccccc21 | n | 104.0 | n | n | n | n | n | n | n
CC(C)(C)N1Cc2nnn(Cc3ccccc3)c2-c2cc(N3CCCCC3)ccc2S1(=O)=O | x | x | n | x | x | x | x | x | x
Cc1ccc(C)c(NC(=O)/C(C#N)=C/c2cn(CC(=O)NCc3ccco3)c3ccccc23)c1 | n | 102.8 | n | n | n | n | n | n | n
O=C(NCC(=O)N(Cc1ccccc1)C(C(=O)NCC1CCCO1)c1ccccc1)c1ccco1 (configuration not stated) | n | 53 | n | n | n | n | n | n | n
O=C(C1=C[C@@H](c2ccc(C(F)(F)F)cc2)C[C@@H](OCc2ccc(CO)cc2)O1)N1CCN(Cc2ccc3c(c2)OCO3)CC1 | n | 55.0 | n | n | n | 32.0 | n | n | n
CC(C)c1[nH]nc2c1C(c1ccccc1)N(c1ccccc1)C2=O (configuration not stated) | x | n | n | n | x | x | x | x | x
SMILES | HCV core dimer | TAAR1 antagonist | rCAG RNA binder | TAAR1 ag | HCV NS3 hel inh | TAAR1 nonsel count | TAAR1 antag conf | Ga16 nonsel ag | TAAR1 ag count
Cc1ccc(C)c(N2CCN(C(=O)CCc3nc(-c4ccccc4Br)no3)CC2)c1 | x | 67.2 | n | n | x | 32.0 | n | n | n
CCOc1ccc(-n2c(=S)sc3c(=O)n(-c4ccc(F)cc4)c(SCC(=O)O)nc32)cc1 | n | n | n | n | n | x | x | x | x
O=C1NC[C@@H](c2ccccc2)OC(=O)[C@@H](Cc2ccc(F)cc2)CC/C=C/C[C@H]1CC(=O)N(CCO)Cc1ccccc1 | x | 59 | n | n | x | n | n | n | n
O=C(O)CC(CC(=O)Nc1ccc(-n2ccc(C(F)(F)F)n2)cc1)c1ccccc1 (configuration not stated) | n | n | n | n | n | x | x | x | x
Cc1onc(-c2ccccc2Cl)c1C(=O)Nc1ccc(-c2cn3cccnc3n2)cc1 | n | x | x | x | n | x | x | x | x
COc1ccc(C=NNC(=O)c2ccncc2)cc1 | x | x | n | x | x | x | x | x | x
Cc1ccc2nc(NC(=O)CSCc3ccccc3)sc2c1 | n | 50 | n | n | n | n | n | n | n
Cc1ccc(OCC(=O)NNc2c3ccccc3nc3ccccc23)cc1 | n | 70.2 | n | n | n | 33.3 | 48.8 | n | n
COc1ccc(CNC(=O)CN(Cc2ccccc2)S(=O)(=O)c2ccc(Cl)cc2)cc1 | n | 63 | n | n | n | 42 | 65 | 12 | n
N#C/C(=C/c1ccccc1OCc1ccc(F)cc1)c1ccc(C(=O)O)cc1 | n | n | n | n | n | x | x | x | x
O=C(C[C@@H]1C/C=C/CC[C@@H](Cc2ccc(F)cc2)C(=O)O[C@@H](c2ccccc2)CNC1=O)NCCO | x | 66 | n | n | x | 26 | 49 | n | n
Cc1ccccc1Cn1cc(NC(=O)c2cc(-c3cccs3)on2)cn1 | n | 62 | n | n | n | 33 | 62 | 22 | n
Cc1noc(C)c1CSCC(=O)Nc1nc(-c2ccc(F)c(F)c2)cs1 | n | 81.5 | n | n | x | 49.2 | 58.0 | n | n
C=CCSc1nnc2c(n1)OC(c1cccnc1)Nc1ccccc1-2 (configuration not stated) | n | n | n | n | n | x | x | x | x
CCN(CC)S(=O)(=O)c1ccc(NC(=O)c2cc(-c3ccccc3)nc3ccccc23)cc1 | n | 54.4 | n | n | n | 27.1 | n | n | n
CCn1cc(C(=O)NCC(C)C)c(=O)c2cc(F)c(N3CCN(C(=O)c4ccco4)CC3)cc21 | n | n | n | n | n | x | x | x | x
CC(C)(C)c1ccc(-c2nc(-c3ccncc3)no2)cc1 | n | 106 | n | n | n | n | n | 13 | n
